Laboratory results as given in PubChem BioAssay AID623889 (Vanderbilt Specialized Chemistry Center, 2012).
Values joined by “and” are separate entries in the source; they are usually repeats but may differ in a detail not shown here. Equal entries are not always repeated.

Molecular target: Metabotropic glutamate receptor 4 (Rattus norvegicus) (UniProt P31423)
Test: glutamate potency shift at mGlu4 – rat, HEK/GIRK cells, thallium flux, mGlu4 lead optimization, SAR follow-up (AID 623889)
Settings: at 30 µM, stronger effect = higher value; for glutamate max response: glutamate fold shift, measured here: glutamate maximal response with compound
Summary of the method: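 Material: HEK cells stably co-expressing GIRK channel, M4 receptor and rat mGlu4; reagent: glutamate concentration-response series with thallium; dosing: single test compound concentration, 30 µM final (from 2x solution); schedule: compound pre-incubation about 2.5 min before glutamate addition; detection: thallium influx through GIRK via FluoZin-2 AM fluorescence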

Sequence of Metabotropic glutamate receptor 4 (Rattus norvegicus) (P31423 whole entry, looked up): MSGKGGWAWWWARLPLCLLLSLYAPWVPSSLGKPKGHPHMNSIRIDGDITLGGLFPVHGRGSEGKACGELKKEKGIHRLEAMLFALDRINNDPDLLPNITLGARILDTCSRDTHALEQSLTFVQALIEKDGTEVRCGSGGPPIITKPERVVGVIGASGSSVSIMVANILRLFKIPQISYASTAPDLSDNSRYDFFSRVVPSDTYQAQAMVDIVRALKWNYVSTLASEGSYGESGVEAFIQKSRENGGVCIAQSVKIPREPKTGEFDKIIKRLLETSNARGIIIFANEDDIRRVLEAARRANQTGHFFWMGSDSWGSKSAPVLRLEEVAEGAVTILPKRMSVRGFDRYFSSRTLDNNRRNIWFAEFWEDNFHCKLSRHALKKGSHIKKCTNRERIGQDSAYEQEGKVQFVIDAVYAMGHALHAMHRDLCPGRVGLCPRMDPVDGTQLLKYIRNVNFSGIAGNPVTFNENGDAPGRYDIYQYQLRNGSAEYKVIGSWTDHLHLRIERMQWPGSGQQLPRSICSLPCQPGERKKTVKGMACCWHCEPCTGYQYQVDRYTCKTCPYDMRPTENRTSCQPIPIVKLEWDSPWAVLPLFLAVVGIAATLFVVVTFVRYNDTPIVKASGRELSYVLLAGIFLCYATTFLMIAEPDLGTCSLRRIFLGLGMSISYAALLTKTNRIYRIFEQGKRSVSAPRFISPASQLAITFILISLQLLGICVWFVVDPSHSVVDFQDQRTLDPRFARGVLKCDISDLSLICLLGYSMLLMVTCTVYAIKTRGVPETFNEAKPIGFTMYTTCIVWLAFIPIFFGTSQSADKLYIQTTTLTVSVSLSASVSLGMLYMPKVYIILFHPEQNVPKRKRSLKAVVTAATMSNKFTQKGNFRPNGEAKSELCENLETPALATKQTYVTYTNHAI

Clc1ccc2nc(-c3ccccn3)[nH]c2c1
fold shift: 15.3
glutamate max response: 87.2%

Clc1cccc(Nc2ncnc3cccnc23)c1
fold shift: 4.02
glutamate max response: 87.2%

O=C(Nc1cccc(Cl)c1)c1ccccn1
fold shift: 30.2
glutamate max response: 88.8%

O=C(Nc1ccc2c(c1)C(=O)NC2=O)c1ccccn1
fold shift: 2.52
glutamate max response: 105%

O=C(Nc1ccc2cn[nH]c2c1)c1ccccn1
fold shift: 11.9
glutamate max response: 103%

FC(F)Oc1cccc(Nc2noc3cccnc23)c1
fold shift: 21.7 and 16.3
glutamate max response: 98.4% and 99.7%

COc1cc2nc(-c3ccccn3)[nH]c2cc1Cl
fold shift: 3.21
glutamate max response: 90.9%

COc1cc(Nc2noc3cccnc23)ccc1Cl
fold shift: 6.67
glutamate max response: 84.3%

CC(C)N(C(=O)c1ccccn1)c1cccc(Cl)c1
fold shift: 3.16
glutamate max response: 108%

Fc1cccc(Nc2noc3cccnc23)c1
fold shift: 8.9
glutamate max response: 93.6%

Clc1cccc(Nc2noc3cccnc23)c1
fold shift: 31.1 and 22.7 and 17.8
glutamate max response: 90.3% and 98.5% and 99.1%
